Compounds with a hit are over-represented: about 2.1% of the library has one in this group of screens.
VIM-2 inh: blocks Pseudomonas aeruginosa VIM-2 metallo-beta-lactamase. AID 1527. inhibition, % at 5.6 µM. purified VIM-2, nitrocefin hydrolysis, epi-absorbance fluorescence. actives 0.89% (n = 290,000);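 active = inhibition above the mean of all tested compounds plus 3 SD, cutoff set per screening run, cut at about 7.5% in these data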;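 note: red hydrolysis product quenches plate fluorescence so inhibitors raise well fluorescence; 0% = enzyme with DMSO and 100% = DMSO without enzyme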
IMP-1 inh: inhibitors of Pseudomonas aeruginosa IMP-1 metallo-beta-lactamase; purified IMP-1, nitrocefin hydrolysis, epi-absorbance fluorescence; inhibition, % at 5.6 µM; actives 0.45% (n = 290,000);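 active = inhibition above the mean plus 3 SD of all compounds in the same screening run, cut at about 4.5% in these data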;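 note: 0% = IMP-1 with DMSO and 100% = DMSO wells lacking enzyme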
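Assay system: purified recombinant IMP-1 beta-lactamase. Input: IMP-1 0.2 nM before substrate addition. Buffer or medium: Zinc- and detergent-supplemented HEPES buffer, pH 7.1. Schedule: 25 °C, 15 min preincubation, 25 min reaction. Signal: Epi-absorbance fluorescence, 480 nm excitation, 530 nm emission. Evaluation: percent inhibition from optical density relative to buffer-blank wells.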
CRFBP-R2 agonist: CRF-BP/CRF-R2 complex agonism; AID 588473; HEK293 CRF-R2/CRF-BP, calcium dye fluorescence (FLIPR); percent of saturating CRF peptide response; actives 0.46% (n = 350,000); activation, % at 13.2 µM;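 active = activation of at least 50%, plus an integration ratio under a set limit after plate pattern correction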;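 note: plate controls were neutral control wells without compound for no effect and CRF at EC100 for full effect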
TRPN1 ag: agonists of zebrafish TRPN1 channel; HEK293 zebrafish TRPN1-YFP, Fluo-8 calcium fluorescence; 100% = response to 87 µM carbachol; activation, % at 3 µM; actives 0.18% (n = 220,000); AID 1424;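 active = activation above its plate's cutoff, the mean activation of test wells on that plate plus 3 SD, cut at about 19% in these data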;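 note: 0% = DMSO alone and 100% = 87 µM carbachol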
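Control set: carbachol 87 µM as high control, DMSO as low control; system: HEK293 stable line with zebrafish TRPN1-YFP; read-out: % activation versus carbachol response; detection: intracellular calcium fluorescence with Fluo-8; doses: single test compound dose, 3 µM nominal, 0.3% DMSO; schedule: dye 1 h 37 °C plus 30 min RT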
CRFBP-R2 block: CRF-BP/CRF-R2 complex antagonism; HEK293 CRF-R2/CRF-BP, CRF-induced calcium fluorescence; inhibition, % at 11.8 µM; actives 0.59% (n = 350,000); AID 588475;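 active = inhibition of the ligand-induced calcium signal above about 50% at the single tested concentration, limit read from the data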
TRPML3 ag: agonists of human TRPML3 channel; Q8TDD5; HEK293 TRPML3-YFP, Fluo-8 calcium fluorescence; 100% = the carbachol control signal; activation, % at 3 µM; actives 0.29% (n = 220,000);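 active = activation above its plate's cutoff, the mean activation of the plate's test wells plus 3 SD, cut at about 12% in these data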;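 note: 0% = DMSO only wells and 100% = carbachol wells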
Target sequence (Q8TDD5 whole entry, looked up): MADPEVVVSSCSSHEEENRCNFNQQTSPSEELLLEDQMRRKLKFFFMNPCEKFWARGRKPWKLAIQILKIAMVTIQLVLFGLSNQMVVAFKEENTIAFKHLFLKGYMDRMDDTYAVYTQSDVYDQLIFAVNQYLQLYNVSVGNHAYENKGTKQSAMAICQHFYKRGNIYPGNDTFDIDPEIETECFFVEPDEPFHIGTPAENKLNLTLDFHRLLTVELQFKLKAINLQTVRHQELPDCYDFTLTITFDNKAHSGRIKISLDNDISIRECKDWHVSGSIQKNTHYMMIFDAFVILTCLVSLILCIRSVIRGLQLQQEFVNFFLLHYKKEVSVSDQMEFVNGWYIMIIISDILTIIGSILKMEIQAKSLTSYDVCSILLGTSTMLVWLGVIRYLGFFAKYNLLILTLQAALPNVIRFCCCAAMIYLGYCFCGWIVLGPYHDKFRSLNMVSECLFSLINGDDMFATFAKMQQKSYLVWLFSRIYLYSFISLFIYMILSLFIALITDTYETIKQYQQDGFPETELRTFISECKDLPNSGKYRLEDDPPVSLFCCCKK
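Test system – HEK293 line with stable expression of human TRPML3-YFP channel · Control set – carbachol 87 µM final as high control (100%), DMSO as low control (0%) · Signal – Fluo-8 calcium dye fluorescence, ex 470-495, em 515-575 nm · Incubation – 1-h 37 °C dye load, 5-s basal, 120-s post-compound reads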
TRPN1 ag 2: activates zebrafish TRPN1, counter-screen for TRPML3 agonists; activation, % at 3 µM; AID 1525; HEK293 zebrafish TRPN1-YFP, Fluo-8 calcium fluorescence; scaled: carbachol wells 100%, DMSO wells 0%; shares compounds with TRPML3 ag; actives 10% (n = 310);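 active = mean activation over replicates above a set limit taken from the earlier TRPN1 channel primary screen, cut at about 19% in these data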;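 note: 100% = carbachol and 0% = 0.3% DMSO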
TRPML3 ag conf: confirmation of human TRPML3 channel agonists. shares compounds with TRPML3 ag. HEK293 TRPML3-YFP, Fluo-8 calcium fluorescence; 100% set by carbachol, 0% by DMSO. activation, % at 3 µM. actives 80% (n = 310). AID 1526;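 active = activation above a set limit derived from the earlier primary screen, cut at about 12% in these data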
Numbers without * were called inactive; · = not tested or not shown.

SMILES	VIM-2 inh	IMP-1 inh	CRFBP-R2 agonist	TRPN1 ag	CRFBP-R2 block	TRPML3 ag	TRPN1 ag 2	TRPML3 ag conf
Cc1ccc(S(=O)(=O)Nc2cc(C(F)(F)F)ccc2N2CCOCC2)c(C)c1	-3	-1	30	6	-132	48*	10	102*
O=C(O)/C=C/C(=O)Nc1ccc(Cc2ccc(NC(=O)/C=C/C(=O)O)cc2)cc1	-3	-5	0	1	-12	1	·	·
CC1=CC(C)(C)N(C(=O)CSc2nnc(-c3ccc(C)cc3)o2)c2ccc(C)cc21	-1	-2	2	0	11	62*	-2	49*
c1ccc2c(c1)OCCOCCOCCOCCOCCOc1ccccc1OCCOCCOCCO2	0	-3	60*	11	99*	12*	25*	11
Cc1cc(C)nc(/N=C(\N)Nc2ccc(S(=O)(=O)Nc3nccc(C)n3)cc2)n1	-2	-1	-2	1	12	-1	·	·
O=C(Nc1ccccc1Br)c1cc[n+]([O-])cc1	0	-2	0	·	-14	·	·	·
CCC1(c2ccccc2)NC(=O)N(CC(=O)N(C)Cc2c(F)cccc2Cl)C1=O (stereo not drawn)	-1	-1	0	·	-2	·	·	·
CCOC(=O)c1c(-c2ccccc2)csc1NC(=O)/C(C#N)=C/c1ccc(OC)c(OC)c1	-4	-2	3	2	-42	1	·	·
Cc1ccc(C(=O)O)cc1NS(=O)(=O)c1ccc2c(c1)oc(=O)n2C	-1	-2	8	·	-10	·	·	·
CC(=O)c1cn(-c2ccc(Cl)cc2)c(=O)[nH]c1=O	-2	-2	-1	·	-2	·	·	·
Cc1ccc(S(=O)(=O)N(C)CC(=O)O/N=C(\N)c2cccc([N+](=O)[O-])c2)cc1	-3	-1	1	-1	4	62*	0	48*
N#C/C(=C\c1cn(CCOc2ccccc2)c2ccccc12)C(=O)NCC1CCCO1 (stereo not drawn)	-2	-3	5	0	-3	25*	1	11
COc1ccc(C(C(=O)NC2CCCC2)N(Cc2ccccc2)C(=O)c2nsc(Cl)c2Cl)cc1 (stereo not drawn)	-3	-3	1	-1	-5	17*	0	24*
COc1ccc(S(=O)(=O)NC2CCCC2)c(Cl)c1Cl	-5	-4	-1	-2	-14	35*	-2	48*
O=C(N/C(=C\c1cccs1)C(=O)N1CCOCC1)c1cccs1	0	-2	-2	0	3	1	·	·
COc1ccccc1NS(=O)(=O)c1cc(C(=O)NCCC(C)C)ccc1F	-5	-2	85*	9	-87	17*	22*	35*
O=C(C1CCCC1)N1CCN(S(=O)(=O)c2cccc(Cl)c2Cl)CC1	2	-1	1	·	-11	·	·	·
CC(c1ccccc1)C1CC(=O)N(C2CCCCC2)C1=O (stereo not drawn)	-3	3	1	-1	-23	27*	0	25*
Cc1ccc(S(=O)(=O)N(C)c2cc(S(=O)(=O)N3CCC(C)CC3)c(C)cc2C)cc1	-1	0	5	-1	-8	40*	-1	73*
Cc1ccc(S(=O)(=O)Nc2ccccc2C(=O)Nc2nc(-c3ccc(F)cc3)cs2)cc1	0	-4	22	14	77*	12*	21*	10
CC(=O)Nc1ccccc1OCC(=O)c1cc(C)n(Cc2cccs2)c1C	-2	-2	161*	16	-89	28*	27*	34*
NS(=O)(=O)c1ccc(CCNC(=O)CNC(=O)c2ccc(Oc3ccccc3)cc2)cc1	0	-2	0	·	1	·	·	·
